# rCAG RNA binder – binders of r(CAG) RNA repeats, primary screen, biochemical, fluorescence | r(CAG) RNA repeat, TO-PRO-1 dye displacement fluorescence | inhibition, % at 3 µM | 370,000 compounds, 1.3% hits;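 active means inhibition above the plate cutoff, the mean of all test compounds on that plate plus 3 SD, cut at about 35% in these data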;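 further: 0% = DMSO alone and 100% = 100 µM mitoxantrone as full dye displacement; higher means more dye released from RNA so lower well fluorescence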
# HCV core dimer – inhibitors of HCV core protein dimerization, primary screen, biochemical, TR-FRET, high-throughput. 300,000 compounds, 0.33% hits. inhibition, % at 5 µM. TR-FRET GST/Flag-core106 dimerization, 1536-well;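 active means inhibition above the mean of all tested compounds plus 3 SD, set per screening campaign, cut at about 45% in these data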
#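 Assay system: tagged HCV core106 pair (GST and Flag); medium: KF-containing HEPES buffer, pH 7.45, DTT, CHAPS, BSA; also added: Eu donor and XL665 acceptor anti-tag antibodies; dosing: 5 µM single dose; timing: compound-protein-antibody incubation 4 h at 22.5 °C; signal: TR-FRET 671 and 617 nm emission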
# NadD inh – inhibitors of S. aureus NadD, primary screen, biochemical, colorimetric, uHTS | Nicotinate-nucleotide adenylyltransferase NadD (Staphylococcus aureus N315) | purified NadD enzyme, colorimetric absorbance read-out | inhibition, % at 20 µM | 360,000 compounds, 0.78% hits | AID 602399, 2012; in the data active means inhibition above about 26%
# ABHD5-PLIN5 inh – ABHD5-PLIN5 interaction inhibitors, primary screen, cell lysate, split luciferase complementation, luminescence; Perilipin-5 (Homo sapiens) + 1-acylglycerol-3-phosphate O-acyltransferase ABHD5 (Homo …; Split G. princeps luciferase complementation, 4 h; inhibition, % at 4 µM; 360,000 compounds, 0.78% hits; AID 602281, 2012;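 active means inhibition above the mean inhibition across every tested compound plus 3 SD, cut at about 22% in these data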;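 further: 0% = DMSO only wells and the 100% control is not disclosed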
# Target sequence (Q00G26 whole entry, looked up): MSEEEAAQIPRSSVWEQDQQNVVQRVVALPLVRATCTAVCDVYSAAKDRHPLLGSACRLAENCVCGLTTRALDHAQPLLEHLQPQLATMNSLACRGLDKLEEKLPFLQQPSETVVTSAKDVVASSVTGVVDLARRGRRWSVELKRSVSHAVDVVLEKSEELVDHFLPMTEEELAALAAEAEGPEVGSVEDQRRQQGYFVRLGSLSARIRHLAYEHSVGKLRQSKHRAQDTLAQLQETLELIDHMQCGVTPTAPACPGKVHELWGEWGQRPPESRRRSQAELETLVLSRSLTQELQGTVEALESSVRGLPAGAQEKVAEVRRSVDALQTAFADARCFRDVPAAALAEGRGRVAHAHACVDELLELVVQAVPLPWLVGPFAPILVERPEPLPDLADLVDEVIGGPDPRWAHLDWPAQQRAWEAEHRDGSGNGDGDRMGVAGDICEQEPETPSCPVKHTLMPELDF
# Target sequence (Q8WTS1 whole entry, looked up): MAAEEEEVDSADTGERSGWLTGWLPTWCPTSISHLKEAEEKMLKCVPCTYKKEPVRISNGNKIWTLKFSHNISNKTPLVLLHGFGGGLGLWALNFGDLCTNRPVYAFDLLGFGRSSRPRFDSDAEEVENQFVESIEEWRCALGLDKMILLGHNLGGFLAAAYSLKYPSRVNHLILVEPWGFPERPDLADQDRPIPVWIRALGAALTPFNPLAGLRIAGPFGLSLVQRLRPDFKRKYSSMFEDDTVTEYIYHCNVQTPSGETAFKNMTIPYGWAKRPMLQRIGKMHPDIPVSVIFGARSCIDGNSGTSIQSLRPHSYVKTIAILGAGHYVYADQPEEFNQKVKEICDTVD
# Starred values were filed as active, the others as inactive; . = no result given; ! = a repeat was not active. Only some compounds are listed: those with a hit (about 2.6% of all), similar ones and a draw of the others.
SMILES,rCAG RNA binder,HCV core dimer,NadD inh,ABHD5-PLIN5 inh
CCN(CC)S(=O)(=O)c1ccc(Cl)c(NC(=S)NC(=O)C2CCCC2)c1,5,.,0,-5
COc1ccc(/C(O)=C/C(=O)C(=O)NNC(=O)C(O)(c2ccccc2)c2ccccc2)cc1,44*,27,11,-1
COc1cccc(/C=N/c2sc(Cc3ccccc3)c(C)c2C(N)=O)c1O,37*,8,5,-5
Cc1ccc(Nc2nc(=O)c3cc([N+](=O)[O-])ccc3s2)cc1,5,48*,21,-10
Cc1ccc(/C=C2/SC(=S)N(CCCC(=O)Nc3cc([N+](=O)[O-])ccc3O)C2=O)cc1,1,1,51*,2
CCOc1cc(/C=C2\C(=N)N3N=C(C)SC3=NC2=O)ccc1OCCOc1cccc(OC)c1,20,18,45*,3
CNC(=S)N/N=C/c1cc(Br)cc(Br)c1O,10,-20,8,4
O=c1oc(-c2ccccc2)nc2sc3c(c12)CCC3,21,59*,-4,-3
C/C=C\C=C\C(=O)N1CC2(CC(c3cccc(NC(=O)COc4ccc(Cl)cc4)c3)=NO2)C[C@H]1C(N)=O (some centres undefined),22,47*,12,4
CCCCCCCCCCCCCCCC[n+]1cccc(C(=O)N(CC)CC)c1,5,-14,8,45*!
Cc1ccc(S(=O)(=O)n2ccc3c(OCCOCCSCC(NC(=O)OC(C)(C)C)C(=O)O)cccc32)cc1 (centres undefined),48*,9,-3,3
COC(=O)c1cc(=O)nc(NN=C(C)C)s1,5,.,.,.
CCOC1=C2CN(S(=O)(=O)c3ccc(C)cc3)[C@H](c3cccc4ccccc34)C[C@H]2C(C#N)(C#N)C(C#N)(C#N)C1,.,.,30*,12
CC(=O)Oc1ccc(/C=N\NC(=O)c2cc3c(ccc4ccccc43)o2)cc1,2,8,6,-2
COc1ccc(-c2nn(-c3ccccc3)cc2/C=C(\C#N)C(N)=O)cc1[N+](=O)[O-],4,54*,-5,6
Cc1ccc(N=C2NC(=O)/C(=C/c3cn(C)c4ccccc34)S2)cc1C,16,6,34*,-8
O=C1CSC(=S)N1/N=C/c1ccc(Cl)c([N+](=O)[O-])c1,.,65*,.,.
O=C(CC1CCCC1)N1CC[C@H]2[C@H](CCCN2Cc2ccccc2)C1,0,.,.,.
Cc1cccc(C(=O)N2CCc3cc(-c4nc(NC(=O)Cn5nnc6ccccc6c5=O)sc4C)ccc32)c1,.,52*,.,.
CC(=O)c1cccc(NC(=O)Nc2cc3sccc3n2C)c1,.,51*,.,.
COc1cccc(/C=C2\SC(=S)N(CCC(=O)NNC(=O)c3ccccc3OC)C2=O)c1,4,12,17,-1
CCOc1ccc(-n2c(SCC(=O)Nc3cc4oc5ccccc5c4cc3OC)nnc2-c2cccc(Cl)c2)cc1,7,.,.,.
CCNC(=O)c1cc2c(c(-c3cccc(-c4ccccc4F)c3)n1)[C@H](CCO)N(C(=O)CC)C2,0,.,-5,3
COC(=O)c1c(NC(=O)C2CC2)sc2c1CCCC2,2,-4,-5,5
CC1(c2nnnn2-c2ccc3c(c2)OCCO3)CSCC(=O)N1CCc1c[nH]c2ccccc12 (centres undefined),12,.,.,.
SMILES,rCAG RNA binder,HCV core dimer,NadD inh,ABHD5-PLIN5 inh
Cn1nnnc1Sc1ncnc2scc(-c3ccccc3)c12,11,65*,13,2
CCC[n+]1c(C)sc2c3c(ccc21)CCCC3,.,2,44*,-5
CC(C)c1ccc2[nH]c(O)c(N=NC(=O)c3cccc(S(=O)(=O)Nc4ccc(Cl)cc4)c3)c2c1,6,12,37*,1
Cc1cccc(C)c1-n1nnnc1C(c1ccccc1OC(F)(F)F)N1CCN(C/C=C/c2ccccc2)CC1 (centres undefined),1,.,-2,-1
CO[C@@H]1[C@H](O)CC[C@]2(O)CN(c3ccc(F)cc3)[C@](C)([C@H](O)CC=C(C)C)[C@@H]12,5,.,.,.
CCc1ccc(/C=C/C(=O)c2ccc(N3CCOCC3)cc2)cc1,0,-2,3,6
O=C(NCc1ccc(F)c(F)c1)C1CCC(CNS(=O)(=O)c2cccc3cccnc23)CC1 (centres undefined),4,.,.,.
